Assay outcomes (PubChem BioAssay)
OX1R antag-1 – OX1R (human) antagonism. O43613. OX1R-expressing cells, FRET antagonist read-out. inhibition, % at 6.6 µM. 1.8% of 330,000 active. AID 485270; in the data active = inhibition mostly above about 38%, no sharp cut-off; inactive = mostly below about 40%;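 note: 0% = agonist challenge alone and 100% = reference antagonist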
OX1R antag-2 – human HCRTR1 antagonism; O43613; CHO/OX1R cells, Fluo-8 calcium fluorescence, orexin A; inhibition, % at 5 µM; 0.43% of 330,000 active; AID 434989;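 active = inhibition above its plate's threshold, mean inhibition of all tested compounds on the plate plus 3 SD, cut at about 37% in these data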;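 note: 0% = orexin A challenge wells and 100% = SB-334867-A antagonist wells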
GPR7 antag – antagonists of human GPR7 (neuropeptides B/W receptor 1); 1.1% of 290,000 active; GPR7-expressing cells, fluorescence antagonist assay; AID 1861; inhibition, % at 4.4 µM; P48145; in the data active = inhibition above about 16%, passing the limit was not always enough;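 note: cells stimulated with the agonist NPW; 0% = agonist with vehicle and 100% = vehicle without agonist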
Target sequence (P48145 whole entry, looked up): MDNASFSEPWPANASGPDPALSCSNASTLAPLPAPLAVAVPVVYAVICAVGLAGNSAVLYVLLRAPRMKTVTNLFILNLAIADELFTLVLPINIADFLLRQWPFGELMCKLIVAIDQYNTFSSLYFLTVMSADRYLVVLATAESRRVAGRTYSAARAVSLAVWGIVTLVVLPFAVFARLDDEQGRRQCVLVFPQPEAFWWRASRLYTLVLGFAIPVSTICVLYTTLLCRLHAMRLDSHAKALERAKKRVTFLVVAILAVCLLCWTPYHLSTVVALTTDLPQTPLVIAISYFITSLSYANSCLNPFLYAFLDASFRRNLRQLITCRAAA
CHO parental Ca – signal in parental CHO cells, OX1R antagonist counter-screen | AID 463079 | parental CHO-K1, ATP-induced calcium, Fluo-8 fluorescence | 0.63% of 330,000 active | inhibition, % at 5.6 µM;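 active = inhibition above that plate's mean sample inhibition plus 3 SD, cut at about 26% in these data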;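 note: 0% = ATP-challenged DMSO wells and 100% = DMSO wells without ATP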
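Assay system: parental CHO cells; Read-out basis: percent inhibition of ATP-evoked calcium rise, normalized to controls; Benchmarks: ATP and no-ATP DMSO wells; Compound dosing: single nominal dose of 5.6 µM per compound; Signal: Fluo-8 calcium dye fluorescence; Also added: ATP as calcium-mobilizing challenge; Repeats: singlicate.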
GalR3 antagonist – antagonists of human GalR3 | O60755 | HEK293 GalR3-CNG cAMP membrane potential fluorescence; galR3 body fused to GalR1 C-terminus | inhibition, % at 3 µM | 0.44% of 360,000 active | AID 651719;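 active = inhibition above the screen-wide average plus 3 SD, cut at about 13% in these data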;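 note: forskolin and galanin both at EC90 stimulate the cells; cAMP rise reported by CNG channel membrane potential dye signal; 0% = forskolin plus galanin with DMSO and 100% = forskolin alone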
The depositor's hits bear a star; x = no result shown. This is a sample that favours compounds with a hit; in the whole collection about 3.1% have one here.

SMILES	OX1R antag-1	OX1R antag-2	GPR7 antag	CHO parental Ca	GalR3 antagonist
COc1ccc(-c2noc(-c3ccccc3C(=O)Nc3cccnc3)n2)cc1	28	-17	14*	-12	-2
CCN1CCc2c(sc(NC(=O)Cc3ccccc3)c2C(N)=O)C1	1	-6	-1	1	x
COc1cccc(C(O)c2nc(-c3cccc(C#N)c3)cs2)c1 (stereo not drawn)	x	x	x	x	-8
O=[N+]([O-])c1nn(-c2ccccc2)n(O)c1=NC1CCN(Cc2ccccc2)CC1	46*	-21	-10	3	-3
CCCCn1c(N)c(N(CC)C(=O)c2ccccc2F)c(=O)[nH]c1=O	7	6	-15	-8	-8
Cc1cc(-c2cccc([N+](=O)[O-])c2)nc2ccccc12	69*	-8	10	-6	2
CCn1c2ccccc2c2nnc(SCc3ccccc3)nc21	40	-29	2	32*	-3
CCC(C)c1ccc(NC(=S)NCCn2cc(Cl)cn2)cc1 (stereo not drawn)	19	32	-9	45*	1
CCc1nc2ccc(C(=O)N3CCN(C(=O)c4ccco4)CC3)cn2c1N(CC)CCOC	x	x	x	x	2
CC(=O)Nc1cccc(NC(=O)CSc2ncc(-c3ccc(Cl)cc3)n2Cc2ccco2)c1	82*	73*	37*	61*	-6
O=C(NC1CCCC(C(F)(F)F)C1)c1ccc([N+](=O)[O-])o1 (stereo not drawn)	20	-15	x	-7	-4
Cc1ccnc(NS(=O)(=O)c2ccccc2)c1	6	-17	24	-8	-11
COCC#Cc1cnc2c(c1)C(=O)N([C@H](C)CO)C[C@H](C)[C@@H](CN(C)S(=O)(=O)c1ccccc1)O2	x	x	x	x	1
O=C(NCc1n[nH]c(=S)n1-c1cccc(C(F)(F)F)c1)c1ccc(S(=O)(=O)N2CCCC2)cc1	50*	9	-10	-4	2
FC(F)Sc1ccc(NC(=S)NC2CCCC2)cc1	26	11	-8	60*	-2
CCC(=O)N(CCC(c1ccco1)c1ccccc1OC)Cc1cccs1 (stereo not drawn)	18	-29	19*	-6	-3
CCN(CC1COc2ccccc2O1)C(=O)c1ccc(Cl)c(S(=O)(=O)N2CC(C)OC(C)C2)c1 (stereo not drawn)	50*	-11	x	-15	-3
Cc1cccc(C(=O)NNC(=O)c2c(O)c3ccccc3n(C)c2=O)c1	21	13	-3	40*	-9
CCc1c(C(=O)N/N=C/c2sccc2C)nnn1-c1nonc1N	14	-5	-4	12	-8
COc1ccc(NC(=O)CSc2nccn2-c2cccc(OC)c2)cc1	24	-12	-2	-13	3
C[C@@H]1CN([C@H](C)CO)C(=O)CCCn2nncc2CO[C@H]1CN(C)S(C)(=O)=O	x	x	x	x	-1
CCc1ccc(OCC(=O)Nc2ccncc2)c(Br)c1	4	28	-4	27	-12
CCOc1ccccc1C(=O)Nc1ccsc1C(=O)OC	69*	-20	-9	-15	-8
O=C(c1ccccc1)c1coc2ccc(O)c(Cl)c12	16	-18	-4	-14	-7
CCOC(=O)C1CSCCS(=O)(=O)N1Cc1ccc(F)cc1F (stereo not drawn)	x	x	x	x	-5
SMILES	OX1R antag-1	OX1R antag-2	GPR7 antag	CHO parental Ca	GalR3 antagonist
COC(=O)c1ccc(OCC(=O)c2ccccc2OC)cc1	45*	-22	-9	-32	-3
Cc1ccccc1NC(=S)N1CCN(c2ccccc2)CC1	2	-22	8	-12	-13
Cc1ccc(-c2nn(CC(=O)N3CCOCC3)c(=O)c3ccccc23)cc1S(=O)(=O)N(C)C	12	-13	-6	-9	0
COc1cc([N+](=O)[O-])c2ncsc2c1	69*	-7	0	-11	0
O=C(C[n+]1cc(-c2ccccc2)n2c1CCCCC2)c1ccc(Cl)cc1	7	5	8	-7	1
COc1ccccc1NC(=O)C1CCCN(S(=O)(=O)c2cccc3nsnc23)C1 (stereo not drawn)	52	-21	-7	-28	-4
CCOC(=O)c1ccccc1OC(=O)CS(=O)c1ccccc1[N+](=O)[O-] (stereo not drawn)	68	-22	-2	-7	-4
CC(Oc1ccc(Br)cc1)C(=O)Nc1nc(-c2ccccn2)cs1 (stereo not drawn)	40	9	1	35*	-2
COc1ccc2sc3ccccc3c(=O)c2c1	47	-25	1	2	-2
Cc1ccc2nc3n(c(=O)c2c1)CCCCC3	25	3	-9	-8	2
